Measurements: PMC6467287 (Bioorganic & medicinal chemistry letters, 2018)

Experiments:
[1] = system: DUBs (decomposition of high molecular weight ubiquitinated proteins, HMW-Ub) in HEK 293T cell lysates; format: biochemical; details: for stabilization of the HMW-Ub pool (in words): HEK 293T HA-Ub lysates, 37 °C; for DUB inhibitory activity, SAR statement in words: ring B amine modification; for increase of inhibitory potency (factor): relative to C4
MCF7 breast cancer cells = assay: Effects on MCF7 cells; format: cell-based; details: for cytotoxicity of C17 hydrolysis products: viability of MCF7 cells
SENP6 = biological target: T1, SENP6 (Homo sapiens, UniProt Q9GZR1); assay: SENP6-catalyzed deSUMOylation of RanGap; format: biochemical; details: 30 min at room temperature with inhibitor
T1 sequence (Q9GZR1 628-1112): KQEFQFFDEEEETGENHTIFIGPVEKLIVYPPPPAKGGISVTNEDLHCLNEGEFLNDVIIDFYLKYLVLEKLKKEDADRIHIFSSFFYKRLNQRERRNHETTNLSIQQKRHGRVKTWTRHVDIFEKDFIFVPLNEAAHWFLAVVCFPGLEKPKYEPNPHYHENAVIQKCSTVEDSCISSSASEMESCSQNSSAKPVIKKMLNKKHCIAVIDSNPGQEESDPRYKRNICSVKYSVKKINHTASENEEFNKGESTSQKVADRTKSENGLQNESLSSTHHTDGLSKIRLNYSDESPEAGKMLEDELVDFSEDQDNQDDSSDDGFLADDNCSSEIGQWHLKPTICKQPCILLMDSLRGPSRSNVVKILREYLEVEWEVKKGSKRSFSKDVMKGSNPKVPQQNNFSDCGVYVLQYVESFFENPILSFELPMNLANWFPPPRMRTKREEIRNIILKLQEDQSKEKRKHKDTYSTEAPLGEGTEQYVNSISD
Outline: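 His6-tagged SENP6 catalytic domain (aa 628-1112, 200 nM) was preincubated with test compound for 30 min at room temperature. SUMOylated His6-RanGap1 catalytic domain (aa 418-588, 3 μM) was then added for 10 min at 37 °C. Reactions were quenched in Laemmli buffer, resolved by SDS-PAGE and blotted with anti-His6 antibody.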

trypsin = assay: Trypsin-catalyzed hydrolysis of diarylcarbonates; format: biochemical
Outline: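 The diarylcarbonate served as substrate for trypsin. Hydrolysis velocity was measured across substrate concentrations, and Km and kcat were derived from the velocity versus substrate concentration plot.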

[2] = system: endogenous K48-linked HMW ubiquitin pool in untransfected HEK 293T lysates; format: biochemical; details: read-out: EC50 for stabilization of the endogenous K48-linked HMW ubiquitin pool
[3] = system: 26S proteasome (flux through the ubiquitin-proteasome system); assay: G76VUb-GFP assay in HEK 293T cells; format: cell-based; details: HEK 293T cells expressing G76VUb-GFP
K562 leukemia cells = assay: Effects on K562 leukemia cells; format: cell-based; details: for accumulation of K48-linked HMW-Ub / Bcr-Abl level: 50 μM, 2 h; for Bcr-Abl level: anti-Abl immunoblot
Outline: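 K562 cells were treated with test compound (50 μM, 2 h) and immunoblotted for K48-linked ubiquitin and for Bcr-Abl (anti-Abl); Bcr-Abl was also tested over a dose range. For the bortezomib series, cells got test compound (50 μM) with or without bortezomib (6 μM) for 4 h. Lysates were sonicated in SDS before PAGE. Cell cycle was read by FACS, scoring G1 and sub-G1 (apoptotic) cells.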

[4] = biological target: DUBs (USP9x, USP19, USP7/8, USP28/15, UCHL5, UCHL3, UCHL1) in HEK 293T cell lysates (Homo sapiens, UniProt Q93009); assay: HA-Ub-VS activity profiling of HEK 293T cell lysates; format: biochemical; details: HEK 293T cell lysate
Outline: (§1)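 HEK 293T lysate (1.5 mg/ml) was treated with test compound (25 μM) or DMSO, then HA-Ub-VS (1.5 μM) was added, or both were added together. Timed aliquots were anti-HA blotted. For the dilution test, lysate (15 mg/ml) was preincubated with compound (250 μM) for 30 min, diluted tenfold, then given HA-Ub-VS (1.5 μM). USP7 was read by anti-USP7 blot as the probe-shifted band.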

[5] = system: DUBs (USP9x, USP19, USP7/8, USP28/15, UCHL5, UCHL3, UCHL1) in HEK 293T cell lysates; assay: as above; format: biochemical
Outline: as §1

[6] = system: N/N=C/NCc1ccc(OC(=O)Oc2ccc3ccccc3c2)cc1; assay: purified protein, by the assay type; details: other: chymotrypsin; 37.0 °C
[7] = system: NCc1ccc(OC(=O)Oc2ccc3ccccc3c2)cc1; assay: purified protein, by the assay type; details: other: chymotrypsin; 37.0 °C
USP9x = USP9x (Homo sapiens, UniProt Q93008); assay: Time-dependent inhibition of recombinant USP9x; format: biochemical; details: read-out: kon of commercially available DUB inhibitors (range)
USP9x, sequence (Q93008 whole entry, species assumed): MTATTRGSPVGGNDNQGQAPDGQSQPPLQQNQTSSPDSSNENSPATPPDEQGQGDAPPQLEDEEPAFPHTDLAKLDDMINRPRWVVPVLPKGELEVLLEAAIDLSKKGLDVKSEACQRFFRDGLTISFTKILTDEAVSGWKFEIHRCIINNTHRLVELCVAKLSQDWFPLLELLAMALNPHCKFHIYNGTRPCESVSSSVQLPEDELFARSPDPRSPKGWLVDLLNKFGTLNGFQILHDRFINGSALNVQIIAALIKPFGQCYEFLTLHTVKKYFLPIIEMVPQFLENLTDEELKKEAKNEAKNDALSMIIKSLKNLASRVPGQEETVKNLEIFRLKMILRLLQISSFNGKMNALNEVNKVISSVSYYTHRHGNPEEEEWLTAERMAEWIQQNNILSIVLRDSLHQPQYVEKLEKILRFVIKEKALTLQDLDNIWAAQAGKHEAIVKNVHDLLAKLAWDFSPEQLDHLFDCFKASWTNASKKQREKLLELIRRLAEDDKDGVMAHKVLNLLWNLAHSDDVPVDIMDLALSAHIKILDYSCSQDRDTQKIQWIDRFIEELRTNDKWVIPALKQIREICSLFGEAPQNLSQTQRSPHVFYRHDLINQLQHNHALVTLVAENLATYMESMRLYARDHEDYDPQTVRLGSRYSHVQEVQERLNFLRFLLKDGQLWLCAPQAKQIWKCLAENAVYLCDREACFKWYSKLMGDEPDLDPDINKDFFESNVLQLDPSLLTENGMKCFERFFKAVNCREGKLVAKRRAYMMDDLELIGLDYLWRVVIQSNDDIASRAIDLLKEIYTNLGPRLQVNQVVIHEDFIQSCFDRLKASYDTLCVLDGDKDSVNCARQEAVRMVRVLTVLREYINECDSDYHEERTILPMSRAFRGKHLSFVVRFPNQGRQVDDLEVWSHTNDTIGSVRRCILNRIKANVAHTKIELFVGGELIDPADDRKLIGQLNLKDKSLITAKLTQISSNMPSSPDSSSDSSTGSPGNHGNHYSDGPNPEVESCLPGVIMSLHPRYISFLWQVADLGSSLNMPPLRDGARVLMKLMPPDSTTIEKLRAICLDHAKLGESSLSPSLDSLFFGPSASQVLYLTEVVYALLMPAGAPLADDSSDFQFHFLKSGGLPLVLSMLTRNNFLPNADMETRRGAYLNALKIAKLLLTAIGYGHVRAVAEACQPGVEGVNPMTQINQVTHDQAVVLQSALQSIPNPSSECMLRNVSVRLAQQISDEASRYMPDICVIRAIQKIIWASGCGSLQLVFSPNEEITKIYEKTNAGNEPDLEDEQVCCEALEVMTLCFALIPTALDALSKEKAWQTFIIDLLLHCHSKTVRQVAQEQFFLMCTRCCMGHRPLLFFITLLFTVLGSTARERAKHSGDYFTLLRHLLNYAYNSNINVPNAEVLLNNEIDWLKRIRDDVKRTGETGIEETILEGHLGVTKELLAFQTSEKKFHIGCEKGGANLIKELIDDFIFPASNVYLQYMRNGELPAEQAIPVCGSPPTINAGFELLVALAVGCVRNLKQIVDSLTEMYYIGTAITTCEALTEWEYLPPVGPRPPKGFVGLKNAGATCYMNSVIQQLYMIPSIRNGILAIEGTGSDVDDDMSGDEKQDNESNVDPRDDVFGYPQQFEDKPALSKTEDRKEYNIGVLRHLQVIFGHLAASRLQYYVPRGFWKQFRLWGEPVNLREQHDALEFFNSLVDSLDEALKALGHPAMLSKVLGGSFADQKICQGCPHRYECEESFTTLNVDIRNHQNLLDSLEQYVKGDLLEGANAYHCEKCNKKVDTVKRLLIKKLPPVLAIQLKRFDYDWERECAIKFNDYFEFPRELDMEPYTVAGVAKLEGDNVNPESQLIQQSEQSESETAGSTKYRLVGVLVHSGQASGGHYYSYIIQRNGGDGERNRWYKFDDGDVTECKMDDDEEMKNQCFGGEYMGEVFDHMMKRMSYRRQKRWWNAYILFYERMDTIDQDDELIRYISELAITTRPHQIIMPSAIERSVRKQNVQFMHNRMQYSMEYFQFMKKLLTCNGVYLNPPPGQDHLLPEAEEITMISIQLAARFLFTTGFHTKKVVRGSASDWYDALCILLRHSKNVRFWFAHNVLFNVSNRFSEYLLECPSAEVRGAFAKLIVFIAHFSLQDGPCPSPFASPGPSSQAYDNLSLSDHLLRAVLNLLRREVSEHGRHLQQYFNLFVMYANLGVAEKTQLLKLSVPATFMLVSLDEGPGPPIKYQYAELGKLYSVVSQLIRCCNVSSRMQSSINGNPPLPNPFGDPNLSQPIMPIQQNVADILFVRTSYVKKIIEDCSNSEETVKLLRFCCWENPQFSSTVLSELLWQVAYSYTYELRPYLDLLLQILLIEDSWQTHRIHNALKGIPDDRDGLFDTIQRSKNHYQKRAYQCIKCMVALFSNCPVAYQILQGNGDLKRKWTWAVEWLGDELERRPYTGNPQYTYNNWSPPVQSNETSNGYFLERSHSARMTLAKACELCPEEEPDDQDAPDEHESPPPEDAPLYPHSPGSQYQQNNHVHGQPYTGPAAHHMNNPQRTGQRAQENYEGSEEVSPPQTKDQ

DUBs (USP9x, USP19, USP7/8, USP28/15, UCHL5, UCHL3, UCHL1) in HEK 293T cell lysates (Homo sapiens, UniProt Q93009), sequence (Q93009 whole entry): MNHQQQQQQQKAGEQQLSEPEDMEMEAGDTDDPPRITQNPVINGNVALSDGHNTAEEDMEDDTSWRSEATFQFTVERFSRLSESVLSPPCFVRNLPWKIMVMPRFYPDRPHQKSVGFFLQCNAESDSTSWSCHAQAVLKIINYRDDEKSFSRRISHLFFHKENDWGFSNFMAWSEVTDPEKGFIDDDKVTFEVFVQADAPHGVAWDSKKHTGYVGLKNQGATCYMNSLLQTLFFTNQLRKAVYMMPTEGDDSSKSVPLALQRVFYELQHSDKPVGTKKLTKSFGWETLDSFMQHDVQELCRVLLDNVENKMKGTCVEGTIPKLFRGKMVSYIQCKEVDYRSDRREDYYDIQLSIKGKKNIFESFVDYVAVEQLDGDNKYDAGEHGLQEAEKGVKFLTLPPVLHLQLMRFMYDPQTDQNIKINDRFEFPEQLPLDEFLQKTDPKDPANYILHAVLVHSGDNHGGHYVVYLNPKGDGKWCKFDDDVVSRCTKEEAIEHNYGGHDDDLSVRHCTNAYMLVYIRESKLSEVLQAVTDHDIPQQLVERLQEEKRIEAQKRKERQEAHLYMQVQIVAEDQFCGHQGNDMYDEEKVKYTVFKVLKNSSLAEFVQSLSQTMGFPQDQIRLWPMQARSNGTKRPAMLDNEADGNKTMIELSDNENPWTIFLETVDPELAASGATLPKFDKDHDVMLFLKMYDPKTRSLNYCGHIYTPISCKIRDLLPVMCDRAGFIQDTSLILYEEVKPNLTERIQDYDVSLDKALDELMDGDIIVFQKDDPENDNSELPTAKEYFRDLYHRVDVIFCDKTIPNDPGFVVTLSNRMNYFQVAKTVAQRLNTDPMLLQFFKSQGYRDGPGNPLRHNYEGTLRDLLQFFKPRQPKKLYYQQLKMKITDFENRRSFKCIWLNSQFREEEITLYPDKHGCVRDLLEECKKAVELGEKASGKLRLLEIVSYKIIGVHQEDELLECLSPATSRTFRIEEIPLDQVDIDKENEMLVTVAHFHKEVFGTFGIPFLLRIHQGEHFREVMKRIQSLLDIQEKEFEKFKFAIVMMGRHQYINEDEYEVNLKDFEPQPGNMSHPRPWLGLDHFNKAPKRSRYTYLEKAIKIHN

NCc1ccc(NC(=O)Oc2ccccc2)cc1 [C8]
stabilization of the HMW-Ub pool (in words) [1]: did not stabilize

CC(C)(C)OC(=O)NCc1ccc(OC(=O)Oc2ccc(Cl)cc2)cc1 [C23]
DUB inhibitory activity, SAR statement in words [1]: Inhibitory activity was not recovered

Cc1cc(C(=O)CN2CCCC2)c(C)n1-c1ccc(F)cc1 [IU1, reference compound]
stabilization of the HMW-Ub pool (in words) [1]: little effect

CC(C)CNCc1ccc(OC(=O)Oc2ccc3ccccc3c2)cc1 [C21]
DUB inhibitory activity, SAR statement in words [1]: somewhat deleterious

CC(C)(C)CNCc1ccc(OC(=O)Oc2ccc3ccccc3c2)cc1 [C20]
DUB inhibitory activity, SAR statement in words [1]: Inhibitory activity was retained

Oc1ccc2ccccc2c1 [2-naphthol]
cytotoxicity of C17 hydrolysis products (MCF7 breast cancer cells): not cytotoxic

NCc1ccc(OC(=O)Nc2ccccc2)cc1 [C7]
stabilization of the HMW-Ub pool (in words) [1]: did not stabilize

N/N=C/NCc1ccc(OC(=O)Oc2ccc3ccccc3c2)cc1 [C22]
DUB inhibitory activity, SAR statement in words [1]: efficacious | inhibition of SENP6-catalyzed deSUMOylation of RanGap (SENP6): failed to inhibit | kcat as substrate (trypsin): 0.001 s⁻¹

NCc1ccc(O)cc1 [4-aminomethylphenol]
cytotoxicity of C17 hydrolysis products (MCF7 breast cancer cells): not cytotoxic

NCc1ccc(OC(=O)Oc2cccc3ccccc23)cc1 [C18]
EC50 [2]: < 50 µM | GFP fluorescence in G76VUb-GFP assay [3]: failed to increase | accumulation of K48-linked HMW-Ub (K562 leukemia cells): caused the accumulation | Bcr-Abl level (K562 leukemia cells): decrease

NCc1ccc(OC(=O)Oc2ccc3ccccc3c2)cc1 [C17]
EC50 [2]: < 50 µM | kcat as substrate (trypsin): 0.02 s⁻¹ | inhibition of USP7 (anti-USP7 immunoblot after HA-UbVS) [4]: inhibition of USP7 was confirmed | HA-Ub-VS labeling of DUB bands ([5]; compound (25 μM) and HA-Ub-VS (1.5 μM) added simultaneously): no inhibition of DUB labeling was observed | HA-Ub-VS labeling of DUB bands ([5]; lysate treated with compound (25 μM) followed by HA-Ub-VS (1.5 μM)): decreasing the labeling of all the bands | HA-Ub-VS labeling of DUB bands ([5]; pre-incubated with compound (250 μM) 30 min, diluted 10-fold before HA-Ub-VS): labeling was reduced | GFP fluorescence in G76VUb-GFP assay [3]: failed to increase | accumulation of K48-linked HMW-Ub (K562 leukemia cells): caused the accumulation | Bcr-Abl level (K562 leukemia cells): decrease | G1 and apoptotic (sub G1) cells (K562 leukemia cells; 24 h incubation, FACS): dose-dependent increase | Bcr-Abl degradation in the presence of bortezomib (K562 leukemia cells; C17 50 μM, bortezomib 6 μM, 4 h): did not prevent | accumulation of soluble HMW-Ub (MCF7 breast cancer cells; MCF7 cells, 50 μM, 4 h): caused the accumulation | Mdm2 levels (MCF7 breast cancer cells; MCF7 cells, 4 h): decreased | p21/WAF1 levels (MCF7 breast cancer cells; MCF7 cells, 4 h): robust increase | p53 levels (MCF7 breast cancer cells; MCF7 cells, 4 h): concomitant increase | cell viability (MCF7 breast cancer cells; MCF7 cells, treated every 24 h, 72 h, Alamar Blue): cell viability decreased

CC(C)(C)OC(=O)NCc1ccc(OC(=O)Oc2ccccc2)cc1 [C3]
DUB inhibitory activity, SAR statement in words [1]: activity was lost

CC(C)C[C@H](NC(=O)[C@H](Cc1ccccc1)NC(=O)c1cnccn1)B(O)O [bortezomib, reference compound]
stabilization of the HMW-Ub pool (in words) [1]: failed to stabilize | GFP fluorescence in G76VUb-GFP assay [3]: significantly increased

NCc1ccc(OC(=O)Oc2ccc(Br)cc2)cc1 [C15]
increase of inhibitory potency (factor) [1]: approximately 10 | EC50 [2]: < 50 µM | inhibition of SENP6-catalyzed deSUMOylation of RanGap (SENP6): failed to inhibit | GFP fluorescence in G76VUb-GFP assay [3]: failed to increase | accumulation of K48-linked HMW-Ub (K562 leukemia cells): caused the accumulation | Bcr-Abl level (K562 leukemia cells): decrease

O=C(Oc1ccccc1)Oc1ccc(CNCc2ccc(Cl)cc2)cc1 [C5]
DUB inhibitory activity, SAR statement in words [1]: retained DUB inhibitory activity

NCc1ccc(OC(=O)Oc2ccc(Cl)cc2)cc1 [C14]
increase of inhibitory potency (factor) [1]: approximately 10 | EC50 [2]: < 50 µM | inhibition of SENP6-catalyzed deSUMOylation of RanGap (SENP6): failed to inhibit | GFP fluorescence in G76VUb-GFP assay [3]: failed to increase | accumulation of K48-linked HMW-Ub (K562 leukemia cells): caused the accumulation | Bcr-Abl level (K562 leukemia cells): decrease

chymotrypsin (Bos taurus)
Km [6]: 1 µM | kcat [6]: 0.03 s⁻¹ | Km [7]: 1 µM | kcat [7]: 0.03 s⁻¹

O=C1/C(=C/c2ccc([N+](=O)[O-])cc2)CS(=O)(=O)C/C1=C\c1ccc([N+](=O)[O-])cc1 [G5, G5 isopeptidase inhibitor 1, reference compound]
stabilization of the HMW-Ub pool (in words) [1]: stabilized | GFP fluorescence in G76VUb-GFP assay [3]: No significant increase

CC(C)(C)OC(=O)NCc1ccc(OC(=O)Oc2ccc3ccccc3c2)cc1 [C19]
DUB inhibitory activity, SAR statement in words [1]: Inhibitory activity was not recovered

Cc1ccc(/C=C2\CNC/C(=C\c3ccc(C)cc3)C2=O)cc1 [NSC-632839]
kon (USP9x): 49 to 140 M⁻¹ s⁻¹
